Results published in ChEMBL document CHEMBL1143238, “Oxazaborolidine derivatives inducing autoinducer-2 signal transduction in Vibrio harveyi” (2008).
In brackets after ≈: the same amount, converted by molar mass. Activity calls are given as the source filed them. The calls are words filed in the database; no cut-off is given here.

Key:
[1] = test system: Vibrio harveyi; assay: Induction of bioluminescence in Vibrio harveyi BB170 mutant (sensor 1-, sensor 2+) at 600 uM; format: functional, organism-based
Outline: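 Strain was grown in AB medium at 30 °C with shaking to 1.5–2.5 · 10^9 CFU/ml (15–16 h), then diluted 1:5000 or 1:10,000 into fresh AB medium containing compound. Incubation was at 30 °C for about 7 h with luminescence monitoring. Light was normalized to CFU or OD595. Fold induction over endogenous luminescence was taken at the minimum-luminescence point (3–4 h). Negative control was fresh AB medium; positive control was 10% v/v BB152 spent medium.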

[2] = test system: Vibrio harveyi; assay: Antibacterial activity against Vibrio harveyi MM77 mutant after 18 hrs; format: functional
Outline: (§1)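 Strains were grown aerobically at 30 °C with shaking in AB medium. Growth was read as OD595 after 18 h incubation. Each experiment was run in triplicate and repeated three times.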

[3] = test system: Vibrio harveyi; assay: Antibacterial activity against Vibrio harveyi BB886 mutant after 18 hrs; format: functional; outline: as §1
[4] = test system: Vibrio harveyi; assay: Antibacterial activity against Vibrio harveyi BB170 mutant after 18 hrs; format: functional; outline: as §1

`C[C@H]1[C@@H](c2ccccc2)OB(c2ccccc2)N1C` was tested, and the Activity [1] was “Active”.

`CCCCB1O[C@H](c2ccccc2)[C@H](C)N1C` gave an MIC [2] of 10 mM (≈ 2310 µg/mL) and an MIC [3] of 10 mM (≈ 2310 µg/mL).

With `CC1(C)COB(c2ccccc2)N1` the MIC [2] was 10 mM (≈ 1750 µg/mL) and the MIC [3] was 5 mM (≈ 875 µg/mL).

In the case of `C[C@H]1NB(c2ccccc2)O[C@@H]1c1ccccc1`, the MIC [2] is reported as 10 mM (≈ 2370 µg/mL), the MIC [3] is reported as 10 mM (≈ 2370 µg/mL) and the MIC [4] is reported as 10 mM (≈ 2370 µg/mL).
